According to ChEMBL document CHEMBL5104207, “Synthesis, biological evaluation and computational studies of pyrazole derivatives as Mycobacterium tuberculosis CYP121A1 inhibitors” (RSC Med Chem, 2022):
In brackets after ≈: the same amount, converted by molar mass.

Tested on: Mycobacterium tuberculosis
Test: Antimycobacterial activity against Mycobacterium tuberculosis H37Rv assessed as inhibition of bacterial growth for 5 weeks by spot culture growth inhibition assay
Format: functional
Conditions: 840 h
Summary of the method: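 M. tuberculosis H37Rv grown shaking at 37 °C in 7H9 with 0.5% glycerol, 10% OADC and 0.025% Tween 80 to OD 1, then diluted 1:100 and 2 µL spotted. Wells hold 7H10 agar with 0.5% glycerol and 10% OADC plus compound, two-fold serial dilutions in DMSO from 150 μg mL-1. Plates used within 24 h. Incubated 37 °C for five weeks, then MIC90 recorded.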

CC(C)Oc1ccc(-c2nn(-c3ccc(Cl)cc3)cc2Cn2ccnc2)cc1 gave an MIC90 of 15.3 µM (≈ 6.01 µg/mL).
